Source: ChEMBL document CHEMBL1155347, “Synthesis and antimicrobial activities of novel quinoline derivatives carrying 1,2,4-triazole moiety” (2009)
Converted amounts (≈) assume the structure as drawn.

Legend:
Assay type in all cases: functional
Aspergillus fumigatus [1] = assay: Antifungal activity against Aspergillus fumigatus NCIM 902 at MIC after 3 to 4 days by agar well diffusion method
Outline: (§1)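 Sabouraud agar (peptone, D-glucose, agar; pH 5.7) seeded with spore suspension made by transferring a loopful of fungus to 3 mL normal saline. Excess decanted, plates dried 1 h at 37 °C. Compounds in DMSO at MIC added to punched wells; DMSO control. Triplicate plates kept 3–4 days at 37 °C.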

Staphylococcus aureus [2] = assay: Antibacterial activity against Staphylococcus aureus ATCC 25923 after 16 to 18 hrs by serial plate dilution method
Outline: (§2)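 Drug serially diluted in Mueller–Hinton broth in tubes, adjusted to pH 5.0 with phosphate buffer. Inoculated with standardized bacterial suspension and incubated 16–18 h at 37 °C. MIC taken as lowest concentration with no visible growth.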

Escherichia coli [3] = assay: Antibacterial activity against Escherichia coli ATCC 25922 after 16 to 18 hrs by serial plate dilution method; outline: as §2
Pseudomonas aeruginosa [4] = assay: Antibacterial activity against Pseudomonas aeruginosa ATCC 27853 after 16 to 18 hrs by serial plate dilution method; outline: as §2
Klebsiella pneumoniae [5] = assay: Antibacterial activity against recultured Klebsiella pneumoniae after 16 to 18 hrs by serial plate dilution method; outline: as §2
Staphylococcus aureus [6] = assay: Antibacterial activity against Staphylococcus aureus ATCC 25923 at MIC after 3 to 4 days by agar well diffusion method
Escherichia coli [7] = assay: Antibacterial activity against Escherichia coli ATCC 25922 at MIC after 3 to 4 days by agar well diffusion method
Pseudomonas aeruginosa [8] = assay: Antibacterial activity against Pseudomonas aeruginosa ATCC 27853 at MIC after 3 to 4 days by agar well diffusion method
Klebsiella pneumoniae [9] = assay: Antibacterial activity against recultured Klebsiella pneumoniae at MIC after 3 to 4 days by agar well diffusion method
Talaromyces marneffei [10] = assay: Antifungal activity against recultured Penicillium marneffei by serial plate dilution method
[11] = system: Trichophyton mentagrophytes; assay: Antifungal activity against recultured Trichophyton mentagrophytes by serial plate dilution method
Aspergillus flavus [12] = assay: Antifungal activity against Aspergillus flavus NCIM 524 by serial plate dilution method
Aspergillus fumigatus [13] = assay: Antifungal activity against Aspergillus fumigatus NCIM 902 by serial plate dilution method
Talaromyces marneffei [14] = assay: Antifungal activity against recultured Penicillium marneffei at MIC after 3 to 4 days by agar well diffusion method; outline: as §1
[15] = system: Trichophyton mentagrophytes; assay: Antifungal activity against recultured Trichophyton mentagrophytes at MIC after 3 to 4 days by agar well diffusion method; outline: as §1
Aspergillus flavus [16] = assay: Antifungal activity against Aspergillus flavus NCIM 524 at MIC after 3 to 4 days by agar well diffusion method; outline: as §1

MIC (Staphylococcus aureus [2]) [µg/mL]	MIC (Escherichia coli [3]) [µg/mL]	MIC (Pseudomonas aeruginosa [4]) [µg/mL]	MIC (Klebsiella pneumoniae [5]) [µg/mL]	MIC (Talaromyces marneffei [10]) [µg/mL]	MIC [11] [µg/mL]	MIC (Aspergillus flavus [12]) [µg/mL]	MIC (Aspergillus fumigatus [13]) [µg/mL]	SMILES	inhibition zone (IZ) (Aspergillus fumigatus [1]) [mm]	inhibition zone (IZ) (Staphylococcus aureus [6]) [mm]	inhibition zone (IZ) (Escherichia coli [7]) [mm]	inhibition zone (IZ) (Pseudomonas aeruginosa [8]) [mm]	inhibition zone (IZ) (Klebsiella pneumoniae [9]) [mm]	inhibition zone (IZ) (Talaromyces marneffei [14]) [mm]	inhibition zone (IZ) [15] [mm]	inhibition zone (IZ) (Aspergillus flavus [16]) [mm]
50 (≈ 97.4 µM)	6.25 (≈ 12.2 µM)	50 (≈ 97.4 µM)	50 (≈ 97.4 µM)	50 (≈ 97.4 µM)	50 (≈ 97.4 µM)	50 (≈ 97.4 µM)	50 (≈ 97.4 µM)	NCCN1CCN(c2c(-c3nnc(S)n3Cc3ccccc3)cnc3c(C(F)(F)F)cccc23)CC1	<10	<10	20	<10	<10	<10	<10	<10
6.25 (≈ 13.7 µM)	6.25 (≈ 13.7 µM)	6.25 (≈ 13.7 µM)	6.25 (≈ 13.7 µM)	6.25 (≈ 13.7 µM)	6.25 (≈ 13.7 µM)	6.25 (≈ 13.7 µM)	6.25 (≈ 13.7 µM)	FC(F)(F)c1cccc2c(N3CCOCC3)c(-c3nnc(S)n3-c3ccccc3)cnc12	16	16	20	16	16	16	20	16
12.5 (≈ 25.7 µM)	12.5 (≈ 25.7 µM)	12.5 (≈ 25.7 µM)	12.5 (≈ 25.7 µM)	12.5 (≈ 25.7 µM)	12.5 (≈ 25.7 µM)	12.5 (≈ 25.7 µM)	12.5 (≈ 25.7 µM)	CC(C)(C)CCNc1c(-c2nnc(S)n2Cc2ccccc2)cnc2c(C(F)(F)F)cccc12	10	10	16	10	12	10	16	10
50 (≈ 110 µM)	50 (≈ 110 µM)	50 (≈ 110 µM)	50 (≈ 110 µM)	6.25 (≈ 13.8 µM)	6.25 (≈ 13.8 µM)	6.25 (≈ 13.8 µM)	6.25 (≈ 13.8 µM)	COCCn1c(S)nnc1-c1cnc2c(C(F)(F)F)cccc2c1NCCC(C)(C)C	16	<10	<10	<10	<10	16	20	16
6.25 (≈ 12.6 µM)	6.25 (≈ 12.6 µM)	50 (≈ 101 µM)	50 (≈ 101 µM)	50 (≈ 101 µM)	50 (≈ 101 µM)	50 (≈ 101 µM)	50 (≈ 101 µM)	COCCn1c(S)nnc1-c1cnc2c(C(F)(F)F)cccc2c1N1CCC(CCCO)CC1	<10	16	20	<10	<10	<10	<10	<10
12.5 (≈ 32.2 µM)	6.25 (≈ 16.1 µM)	12.5 (≈ 32.2 µM)	12.5 (≈ 32.2 µM)	12.5 (≈ 32.2 µM)	12.5 (≈ 32.2 µM)	12.5 (≈ 32.2 µM)	12.5 (≈ 32.2 µM)	COCCn1c(S)nnc1-c1cnc2c(C(F)(F)F)cccc2c1Cl	10	10	16	10	12	10	10	10
6.25 (≈ 13.3 µM)	12.5 (≈ 26.5 µM)	50 (≈ 106 µM)	50 (≈ 106 µM)	12.5 (≈ 26.5 µM)	12.5 (≈ 26.5 µM)	12.5 (≈ 26.5 µM)	12.5 (≈ 26.5 µM)	FC(F)(F)c1cccc2c(N3CCOCC3)c(-c3nnc(S)n3Cc3ccccc3)cnc12	10	16	16	<10	<10	10	16	10
12.5 (≈ 25.8 µM)	12.5 (≈ 25.8 µM)	12.5 (≈ 25.8 µM)	12.5 (≈ 25.8 µM)	12.5 (≈ 25.8 µM)	12.5 (≈ 25.8 µM)	12.5 (≈ 25.8 µM)	12.5 (≈ 25.8 µM)	FC(F)(F)c1cccc2c(NC3CCCCC3)c(-c3nnc(S)n3Cc3ccccc3)cnc12	10	10	16	10	12	10	16	10
50 (≈ 92.8 µM)	6.25 (≈ 11.6 µM)	50 (≈ 92.8 µM)	50 (≈ 92.8 µM)	50 (≈ 92.8 µM)	50 (≈ 92.8 µM)	50 (≈ 92.8 µM)	50 (≈ 92.8 µM)	FC(F)(F)c1cccc2c(N3CCN(C4CCCCC4)CC3)c(-c3nnc(S)n3-c3ccccc3)cnc12	<10	<10	20	<10	<10	<10	<10	<10
50 (≈ 124 µM)	50 (≈ 124 µM)	50 (≈ 124 µM)	50 (≈ 124 µM)	50 (≈ 124 µM)	50 (≈ 124 µM)	50 (≈ 124 µM)	50 (≈ 124 µM)	Oc1c(-c2nnc(S)n2Cc2ccccc2)cnc2c(C(F)(F)F)cccc12	<10	<10	<10	<10	<10	<10	<10	<10
6.25 (≈ 12.2 µM)	12.5 (≈ 24.3 µM)	50 (≈ 97.4 µM)	50 (≈ 97.4 µM)	50 (≈ 97.4 µM)	50 (≈ 97.4 µM)	50 (≈ 97.4 µM)	50 (≈ 97.4 µM)	OCCCC1CCN(c2c(-c3nnc(S)n3-c3ccccc3)cnc3c(C(F)(F)F)cccc23)CC1	<10	16	16	<10	<10	<10	<10	<10
6.25 (≈ 13.3 µM)	6.25 (≈ 13.3 µM)	6.25 (≈ 13.3 µM)	6.25 (≈ 13.3 µM)	6.25 (≈ 13.3 µM)	6.25 (≈ 13.3 µM)	6.25 (≈ 13.3 µM)	6.25 (≈ 13.3 µM)	FC(F)(F)c1cccc2c(NC3CCCCC3)c(-c3nnc(S)n3-c3ccccc3)cnc12	16	16	20	16	16	16	20	16
6.25 (≈ 13.4 µM)	6.25 (≈ 13.4 µM)	6.25 (≈ 13.4 µM)	6.25 (≈ 13.4 µM)	6.25 (≈ 13.4 µM)	6.25 (≈ 13.4 µM)	6.25 (≈ 13.4 µM)	6.25 (≈ 13.4 µM)	COCCn1c(S)nnc1-c1cnc2c(C(F)(F)F)cccc2c1N1CC(C)OC(C)C1 (stereo not given)	16	16	20	16	16	16	20	16
6.25 (≈ 14.2 µM)	6.25 (≈ 14.2 µM)	6.25 (≈ 14.2 µM)	6.25 (≈ 14.2 µM)	6.25 (≈ 14.2 µM)	6.25 (≈ 14.2 µM)	6.25 (≈ 14.2 µM)	6.25 (≈ 14.2 µM)	COCCn1c(S)nnc1-c1cnc2c(C(F)(F)F)cccc2c1N1CCOCC1	16	16	20	16	16	16	20	16
6.25 (≈ 15.3 µM)	6.25 (≈ 15.3 µM)	6.25 (≈ 15.3 µM)	6.25 (≈ 15.3 µM)	6.25 (≈ 15.3 µM)	6.25 (≈ 15.3 µM)	6.25 (≈ 15.3 µM)	6.25 (≈ 15.3 µM)	COCCn1c(S)nnc1-c1cnc2c(C(F)(F)F)cccc2c1NC1CC1	16	16	20	16	16	16	20	16

SMILES	MIC (Staphylococcus aureus [2]) [µg/mL]	MIC (Escherichia coli [3]) [µg/mL]	MIC (Pseudomonas aeruginosa [4]) [µg/mL]	MIC (Klebsiella pneumoniae [5]) [µg/mL]	MIC (Talaromyces marneffei [10]) [µg/mL]	MIC [11] [µg/mL]	MIC (Aspergillus flavus [12]) [µg/mL]	MIC (Aspergillus fumigatus [13]) [µg/mL]	inhibition zone (IZ) (Aspergillus fumigatus [1]) [mm]	inhibition zone (IZ) (Staphylococcus aureus [6]) [mm]	inhibition zone (IZ) (Escherichia coli [7]) [mm]	inhibition zone (IZ) (Pseudomonas aeruginosa [8]) [mm]	inhibition zone (IZ) (Klebsiella pneumoniae [9]) [mm]	inhibition zone (IZ) (Talaromyces marneffei [14]) [mm]	inhibition zone (IZ) [15] [mm]	inhibition zone (IZ) (Aspergillus flavus [16]) [mm]
O=C(O)c1cn(C2CC2)c2cc(N3CCNCC3)c(F)cc2c1=O [CIPROFLOXACIN]	–	–	–	6.25 (≈ 18.9 µM)	–	–	–	–	–	22	30	25	23	–	–	–
